# Experimental data from different studies.
# Compare with care: the assays were run in different laboratories.
# MAP2K3: Dual specificity mitogen-activated protein kinase kinase 3 (MAP2K3, Homo sapiens, UniProt P46734)
# BCHE: Cholinesterase (BCHE, Equus caballus, UniProt P81908)
# MAP3K6: Mitogen-activated protein kinase kinase kinase 6 (MAP3K6, Homo sapiens, UniProt O95382)
Compound,target,assay,setting,quantity,value
COc1ncccc1-c1cnn2ccc(N3CCN(C(=O)OC(C)C)CC3)nc12,MAP2K3,"binding, competition with immobilised ligand",1 µM,remaining binding,80%
O=P(O)(O)O[C@H]1O[C@H](CO)[C@@H](O)[C@H](O)[C@H]1O,"Glycogen phosphorylase, muscle form (PYGM, Oryctolagus cuniculus, UniProt P00489)","enzyme activity, substrate",,Km,920 µM
CCN(CC)CCCC[C@H](NC(=O)[C@H](CC(C)C)NC(=O)[C@H](C)NC(=O)[C@H](Cc1ccccc1)NC(=O)c1ccc(C(C)(C)C)cc1)C(=O)N[C@@H](CO)C(=O)OC,"Peregrin, bromodomain (BRPF1, Homo sapiens, UniProt P55201)","thermal stability, DSF",25 µM,ΔTm,0.47 °C
COc1cc2c(cc1OC)C(=O)N(Cc1ccccn1)C2,BCHE,"enzyme activity, inhibitor, Ellman",1 µM,inhibition,-8.8%
Cc1nn(C)cc1-c1nc2c(N3CCN(Cc4ccc(Cl)cc4)CC3)c(Cl)cnc2[nH]1,MAP3K6,"binding, competition with immobilised ligand",1 µM,remaining binding,100%
COc1cc2c(cc1OC)C(=O)N(CC1CCN(Cc3cccc(C#N)c3)CC1)C2,BCHE,"enzyme activity, inhibitor, Ellman",1 µM,inhibition,15.6%
C#Cc1n[nH]c2c(-c3cn([C@@H](C)c4ccccn4)c(=O)[nH]c3=O)cc(F)cc12,"Serine/threonine-protein kinase Nek2 (NEK2, Homo sapiens, UniProt P51955)","enzyme activity, inhibitor",0.1 µM,inhibition,12%
Nc1ncc(-c2nc(N3CCOCC3)nc(N3CCOCC3)n2)c(C(F)F)n1,MAP3K6,"binding, competition with immobilised ligand",10 µM,remaining binding,76%
COc1ccc2[nH]cc(CCN3Cc4cc(OC)c(OC)cc4C3=O)c2c1,BCHE,"enzyme activity, inhibitor, Ellman",1 µM,inhibition,19%
Cn1cc(-c2cccc(N3CCc4c(sc5c4CC(C)(C)C5)C3=O)c2CO)cc(Nc2ccncn2)c1=O,MAP2K3,"enzyme activity, inhibitor",1 µM,inhibition,2%
COc1cc2c(cc1OC)C(=O)N(Cc1cnc3c(c1)OCCN3C)C2,BCHE,"enzyme activity, inhibitor, Ellman",1 µM,inhibition,13.6%
COc1ccc(-c2ccc(N)cc2-c2nc3ccccc3s2)cc1,"Prostaglandin G/H synthase 1 (PTGS1, Ovis aries, UniProt P05979)","enzyme activity, inhibitor, absorbance",10 µM,inhibition,65.4%
